As usually defined, the EC50 is the concentration needed to bring the measured effect to its halfway point.

Active and inactive are the calls of the source. The rule behind the calls is not given here.

We go through 4 molecules from ChEMBL document CHEMBL3286380, “Design and synthesis of lupeol analogues and their glucose uptake stimulatory effect in L6 skeletal muscle cells” (Bioorg Med Chem Lett, 2014).

Experiment [1] has as its system L6. The experiment is described as follows: Increase in 2-[3H]-deoxyglucose uptake in rat L6 cells after 16 hrs by scintillation counting analysis. It is filed as functional, cell-based. A digest of the protocol: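 Dose–response in L6 myotubes: vehicle (DMSO) or compound at 5, 10, 25 µM for 16 h before glucose uptake measurement; rosiglitazone 10 µM as positive control. Expressed as fold stimulation over control; mean ± SE of three independent experiments, each in triplicate.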

Experiment [2] relates to L6. Nature of the experiment: Increase in 2-[3H]-deoxyglucose uptake in rat L6 cells at 10 uM after 16 hrs by scintillation counting analysis relative to lupeol. It is filed as functional.
In experiment [3] the test system is L6. The experiment is described as follows: Potentiation of insulin-stimulated 2-[3H]-deoxyglucose uptake in rat L6 cells at 10 uM treated for 16 hrs followed by incubation for 3 hrs in serum free medium and insulin stimulation for 20 mins by scintillation counting analysis. The class given is functional, cell-based. In short, it runs like this:
(§1)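 Cells (L6 myotubes, 3T3-L1 adipocytes or HepG2 hepatic cells) treated with compound (10 µM) for 16 h, last 3 h serum-free, with or without insulin (100 nM, 20 min) before glucose uptake. Reported as fold stimulation over basal control; mean ± SE of three independent experiments, each in triplicate.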

Experiment [4] deals with T1, Solute carrier family 2, facilitated glucose transporter member 4 (Rattus norvegicus) (UniProt P19357).
T1 sequence (whole entry): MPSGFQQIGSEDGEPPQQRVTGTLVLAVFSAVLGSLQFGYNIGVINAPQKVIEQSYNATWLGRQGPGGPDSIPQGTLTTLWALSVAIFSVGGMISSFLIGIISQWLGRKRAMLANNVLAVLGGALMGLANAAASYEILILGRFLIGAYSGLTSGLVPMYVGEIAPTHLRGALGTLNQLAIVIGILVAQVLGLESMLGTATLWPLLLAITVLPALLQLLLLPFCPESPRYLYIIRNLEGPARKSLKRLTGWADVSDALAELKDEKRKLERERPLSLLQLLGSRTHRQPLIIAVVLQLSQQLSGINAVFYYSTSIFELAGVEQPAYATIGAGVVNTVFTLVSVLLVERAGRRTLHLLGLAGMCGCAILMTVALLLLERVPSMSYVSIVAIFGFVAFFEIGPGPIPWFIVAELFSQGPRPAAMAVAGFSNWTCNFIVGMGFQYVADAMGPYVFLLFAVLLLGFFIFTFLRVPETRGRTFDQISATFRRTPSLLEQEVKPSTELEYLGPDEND
Nature of the experiment: Induction of GLUT4 translocation to cell surface in rat L6-GLUT4myc cells at 10 uM treated for 16 hrs followed by incubation for 3 hrs in serum free medium and insulin stimulation for 20 mins. The class given is cell-based. A digest of the protocol:
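L6-GLUT4myc myotubes given compound (10 µM) for 16 h, the final 3 h in serum-free medium; a subset stimulated with insulin (100 nM) for 20 min before measuring surface GLUT4myc. Fold over basal control; mean ± SE, three independent experiments in triplicate.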

Experiment [5] deals with 5'-AMP-activated protein kinase catalytic subunit alpha-1 (Rattus norvegicus) (UniProt P54645). Nature of the experiment: Effect on AMPK-alpha phosphorylation at Thr-172 residue in rat L6 cells at 10 uM after 16 hrs by immunoblot analysis. It is filed as cell-based. A digest of the protocol: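 L6 myotubes exposed to compound (10 µM) for 16 h, then lysed; western blot for phospho-AMPK (Thr-172), quantified by densitometry relative to total AMPK. Mean ± SEM of three independent experiments.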
5'-AMP-activated protein kinase catalytic subunit alpha-1 (Rattus norvegicus), sequence (P54645 whole entry): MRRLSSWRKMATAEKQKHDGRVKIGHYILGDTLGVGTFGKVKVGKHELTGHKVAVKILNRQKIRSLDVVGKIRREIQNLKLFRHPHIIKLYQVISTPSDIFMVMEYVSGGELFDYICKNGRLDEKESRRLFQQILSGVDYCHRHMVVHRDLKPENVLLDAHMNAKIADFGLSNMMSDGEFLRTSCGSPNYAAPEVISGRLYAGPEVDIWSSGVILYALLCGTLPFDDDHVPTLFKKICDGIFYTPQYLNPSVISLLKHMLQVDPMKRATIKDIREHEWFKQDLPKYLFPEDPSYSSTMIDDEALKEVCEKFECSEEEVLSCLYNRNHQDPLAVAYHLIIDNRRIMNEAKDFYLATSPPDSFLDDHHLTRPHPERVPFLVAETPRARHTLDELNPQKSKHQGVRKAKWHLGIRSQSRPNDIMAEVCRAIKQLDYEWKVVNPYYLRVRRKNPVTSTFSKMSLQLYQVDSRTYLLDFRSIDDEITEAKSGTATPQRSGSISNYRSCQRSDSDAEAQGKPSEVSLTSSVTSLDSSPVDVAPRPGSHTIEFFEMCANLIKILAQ
In general terms: A western blot detects proteins with antibodies after separation by electrophoresis.

The test system of experiment [6] is L6. Nature of the experiment: Increase in 2-[3H]-deoxyglucose uptake in rat L6 cells at 10 uM after 16 hrs by scintillation counting analysis (reference value: 0%). The class given is functional.
The next experiment concerns HepG2. Nature of the experiment: Potentiation of insulin-stimulated 2-[3H]-deoxyglucose uptake in human HepG2 cells at 10 uM treated for 16 hrs followed by incubation for 3 hrs in serum free medium and insulin stimulation for 20 mins by scintillation counting analysis. The class given is functional, cell-based. In short, it runs like this:
as §1

The next experiment deals with 3T3-L1. The experiment is described as follows: Potentiation of insulin-stimulated 2-[3H]-deoxyglucose uptake in mouse 3T3L1 cells at 10 uM treated for 16 hrs followed by incubation for 3 hrs in serum free medium and insulin stimulation for 20 mins by scintillation counting analysis. The class given is functional, cell-based. A digest of the protocol:
as §1

Experiment [7] has as its target Insulin receptor (Rattus norvegicus) (UniProt P15127). The experiment is described as follows: Effect on IR-beta phosphorylation in rat L6 cells at 10 uM treated for 16 hrs followed by incubation for 3 hrs in serum free medium and insulin stimulation for 20 mins by Western blot analysis. It is filed as cell-based. In short, it runs like this:
(§2)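 L6 myotubes were exposed to compound (10 μM) for 16 h, serum-free for the last 3 h. One subset then received insulin (100 nM) for 20 min. Cells were lysed and equal protein amounts were western blotted. Densitometry gave pIRβ/IRβ, pIRS-1/IRS-1 and pAKT/AKT ratios. Three independent experiments, mean SEM.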

The target of experiment [8] is T2, Insulin receptor substrate 1 (Rattus norvegicus) (UniProt P35570).
T2 sequence (whole entry): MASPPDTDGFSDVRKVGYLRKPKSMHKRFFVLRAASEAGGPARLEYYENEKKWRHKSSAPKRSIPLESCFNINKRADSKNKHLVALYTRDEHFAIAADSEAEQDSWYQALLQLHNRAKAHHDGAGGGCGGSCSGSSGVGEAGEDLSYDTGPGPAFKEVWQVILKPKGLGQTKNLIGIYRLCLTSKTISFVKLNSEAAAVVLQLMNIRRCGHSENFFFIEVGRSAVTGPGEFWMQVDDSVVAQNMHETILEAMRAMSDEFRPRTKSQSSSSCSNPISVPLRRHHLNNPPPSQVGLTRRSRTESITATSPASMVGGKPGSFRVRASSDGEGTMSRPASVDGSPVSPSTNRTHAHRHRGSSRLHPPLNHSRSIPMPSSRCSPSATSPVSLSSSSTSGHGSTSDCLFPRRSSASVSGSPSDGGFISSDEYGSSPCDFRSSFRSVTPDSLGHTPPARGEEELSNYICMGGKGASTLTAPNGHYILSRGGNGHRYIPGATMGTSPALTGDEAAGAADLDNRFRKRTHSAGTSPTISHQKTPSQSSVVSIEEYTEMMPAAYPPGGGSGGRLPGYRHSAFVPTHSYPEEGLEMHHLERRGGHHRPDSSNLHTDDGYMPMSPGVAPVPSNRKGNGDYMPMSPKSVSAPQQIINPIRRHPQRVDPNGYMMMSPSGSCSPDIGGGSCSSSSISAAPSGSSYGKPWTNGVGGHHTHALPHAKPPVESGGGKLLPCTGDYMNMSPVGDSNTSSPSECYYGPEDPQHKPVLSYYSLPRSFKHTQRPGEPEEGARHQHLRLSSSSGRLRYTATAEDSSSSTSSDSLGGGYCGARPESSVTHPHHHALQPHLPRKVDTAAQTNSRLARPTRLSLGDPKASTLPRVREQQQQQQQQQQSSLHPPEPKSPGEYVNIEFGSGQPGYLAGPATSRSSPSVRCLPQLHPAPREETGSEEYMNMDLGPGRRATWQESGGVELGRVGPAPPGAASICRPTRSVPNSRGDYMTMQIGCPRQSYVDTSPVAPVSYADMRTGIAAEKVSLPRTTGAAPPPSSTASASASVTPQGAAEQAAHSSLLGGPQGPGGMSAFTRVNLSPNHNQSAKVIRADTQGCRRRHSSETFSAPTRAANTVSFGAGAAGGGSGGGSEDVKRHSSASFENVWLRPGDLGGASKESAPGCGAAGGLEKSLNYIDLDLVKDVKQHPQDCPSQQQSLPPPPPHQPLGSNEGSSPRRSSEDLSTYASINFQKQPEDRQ
The experiment is described as follows: Increase in IRS-1 phosphorylation in rat L6 cells at 10 uM treated for 16 hrs followed by incubation for 3 hrs in serum free medium and insulin stimulation for 20 mins by Western blot analysis. The class given is cell-based. A digest of the protocol: as §2

For experiment [9], the system named is L6. The experiment is described as follows: Potentiation of insulin-stimulated 2-[3H]-deoxyglucose uptake in rat L6 cells at 10 uM treated for 16 hrs followed by incubation for 3 hrs in serum free medium and insulin stimulation for 20 mins by scintillation counting analysis in presence of PI3K inhibitor wortmannin. It is filed as functional, cell-based. In short, it runs like this:
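L6 myotubes were given compound (10 μM) for 16 h, with or without wortmannin (50 nM). Insulin treatment followed, then glucose uptake was measured. Values are expressed as fold stimulation over basal control.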

The target of experiment [10] is T2, Insulin receptor substrate 1 (Rattus norvegicus). The experiment is described as follows: Increase in IRS-1-mediated Akt phosphorylation in rat L6 cells at 10 uM treated for 16 hrs followed by incubation for 3 hrs in serum free medium and insulin stimulation for 20 mins by Western blot analysis. It is filed as cell-based. A digest of the protocol: as §2

Insulin receptor (Rattus norvegicus), sequence (P15127 27-759 limits assumed): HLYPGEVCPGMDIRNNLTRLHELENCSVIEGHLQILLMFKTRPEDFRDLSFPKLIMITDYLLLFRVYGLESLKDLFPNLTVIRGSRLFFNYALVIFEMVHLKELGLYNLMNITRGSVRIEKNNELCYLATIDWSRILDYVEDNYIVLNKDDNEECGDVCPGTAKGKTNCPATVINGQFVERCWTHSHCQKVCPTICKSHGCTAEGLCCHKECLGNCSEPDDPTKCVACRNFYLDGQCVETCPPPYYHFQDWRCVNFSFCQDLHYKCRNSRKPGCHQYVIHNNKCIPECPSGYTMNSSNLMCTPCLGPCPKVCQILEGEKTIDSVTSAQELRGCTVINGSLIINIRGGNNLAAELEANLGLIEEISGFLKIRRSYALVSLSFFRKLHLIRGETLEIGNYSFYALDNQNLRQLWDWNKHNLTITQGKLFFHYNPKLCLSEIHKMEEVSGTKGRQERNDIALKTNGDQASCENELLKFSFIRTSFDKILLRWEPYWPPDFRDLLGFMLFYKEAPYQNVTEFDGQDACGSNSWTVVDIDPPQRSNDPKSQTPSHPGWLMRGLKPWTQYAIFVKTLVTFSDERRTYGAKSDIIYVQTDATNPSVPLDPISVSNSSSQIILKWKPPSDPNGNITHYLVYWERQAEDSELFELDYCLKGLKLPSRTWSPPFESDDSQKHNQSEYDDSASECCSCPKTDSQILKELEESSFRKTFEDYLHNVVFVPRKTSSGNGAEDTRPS
Insulin receptor (Rattus norvegicus), sequence (P15127 764-1383 limits assumed): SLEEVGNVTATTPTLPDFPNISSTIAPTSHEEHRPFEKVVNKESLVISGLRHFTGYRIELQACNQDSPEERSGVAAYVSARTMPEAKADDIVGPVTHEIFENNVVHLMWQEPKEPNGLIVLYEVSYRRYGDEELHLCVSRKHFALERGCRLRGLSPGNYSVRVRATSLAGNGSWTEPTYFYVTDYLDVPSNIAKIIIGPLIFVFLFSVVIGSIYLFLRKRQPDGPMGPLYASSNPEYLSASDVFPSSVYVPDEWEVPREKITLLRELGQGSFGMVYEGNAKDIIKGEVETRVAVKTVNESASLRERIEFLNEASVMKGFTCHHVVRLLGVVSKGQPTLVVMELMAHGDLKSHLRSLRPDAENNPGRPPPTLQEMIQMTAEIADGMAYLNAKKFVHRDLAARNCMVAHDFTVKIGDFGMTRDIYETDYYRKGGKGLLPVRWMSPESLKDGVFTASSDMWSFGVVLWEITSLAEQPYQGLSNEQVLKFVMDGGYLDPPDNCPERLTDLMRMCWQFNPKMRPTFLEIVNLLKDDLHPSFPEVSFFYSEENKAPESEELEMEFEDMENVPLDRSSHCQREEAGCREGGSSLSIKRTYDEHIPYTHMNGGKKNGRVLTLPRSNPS

As to `C=C(C=O)[C@@H]1CC[C@]2(C)CC[C@]3(C)[C@H](CC[C@@H]4[C@@]5(C)CC[C@H](OC(C)=O)C(C)(C)[C@@H]5CC[C@]43C)[C@@H]12`, the Activity result in the experiment on L6 [1] is “Dose-dependent effect”; in the experiment on L6 [6] it was 114.1%. The EC50 in the experiment on L6 [1] was determined as 5.2 µM. In addition, the “fold change (FC)” value in the experiment with L6 [2] turned out to be 4.5. Besides, the outcome (in the experiment on L6 [3]; in experiment [4]; in the experiment with HepG2; with 3T3-L1) was Active. Besides, in [5], the result was inactive.

As to `C=C(C=O)[C@@H]1CC[C@]2(C)CC[C@]3(C)[C@H](CC[C@@H]4[C@@]5(C)CC[C@H](O)C(C)(C)[C@@H]5CC[C@]43C)[C@@H]12`, the values for the Activity result in the experiment with L6 [1] and with L6 [6] were “Dose-dependent effect” and 173.1%, respectively. For the same molecule, the EC50 in the experiment with L6 [1] worked out at 4.2 µM. Also, the outcome (in the experiment on L6 [3]; in [4]; in experiment [8]; in the experiment on HepG2; in [10]; in the experiment with 3T3-L1) was Active. In addition, the result (in experiment [5]; in experiment [7]; with L6 [9]) was inactive.

Consider `C=C(C=O)[C@@H]1CC[C@]2(C)CC[C@]3(C)[C@H](CC[C@@H]4[C@@]5(C)CC[C@H](OC(=O)/C=C/c6ccccc6)C(C)(C)[C@@H]5CC[C@]43C)[C@@H]12`, for which the Activity entry is “Dose-dependent effect” with L6 [1] and 98.3% in the experiment on L6 [6]. Further, a half-maximal response in the experiment on L6 [1] (EC50) required 6.2 µM. Moreover, the outcome (with L6 [3]; in [4]; in the experiment with HepG2; with 3T3-L1) was Active. Besides, in [5], the outcome was inactive.

For the molecule `CC1(C)[C@@H](OC(=O)/C=C/c2ccccc2)CC[C@]2(C)[C@H]3CC[C@@H]4[C@H]5[C@H](C6C=NN(C(=O)/C=C/c7ccccc7)C6)CC[C@]5(C)CC[C@@]4(C)[C@]3(C)CC[C@@H]12` (stereo partly specified), the figures for the Activity result with L6 [1] and with L6 [6] were “Dose-dependent effect” and 107.3%, respectively. The same molecule displayed a concentration for a half-maximal effect (EC50) with L6 [1] of 4.9 µM. For the same molecule, the outcome (in the experiment on L6 [3]; in experiment [4]; in experiment [8]; in the experiment with HepG2; in experiment [10]; in the experiment on 3T3-L1) was Active. For the same molecule, the outcome (in experiment [5]; in experiment [7]; with L6 [9]) was inactive.
